These results are taken from ChEMBL document CHEMBL1138782, “Toward a novel metal-based chemotherapy against tropical diseases. 7. Synthesis and in vitro antimalarial activity of new gold-chloroquine complexes” (J Med Chem, 2004).

This assay has as its system Cell line. The assay can be described thus: Parasitaemia for Plasmodium falciparum in human erythrocytes after 3 hrs incubation with 100 uM compound. It counts as functional. The gist of the method:
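Uninfected RBCs preincubated 3 h at 37 °C with 100 µM compound, washed in RPMI medium, then placed 6 h with RBCs carrying 44–48 h schizonts of synchronized K1 culture (plasmagel and sorbitol synchronization); reinvasion read as resulting parasitemia (%).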

`CCN(CC)CCCC(C)Nc1ccnc2cc(Cl)ccc12.O=P(O)(O)O.O=P(O)(O)O` (stereo unspecified) [CHLOROQUINE PHOSPHATE] registered a Parasitemia of 5.67%.
